VIM-2 inhibitor: blocks Pseudomonas aeruginosa VIM-2 metallo-beta-lactamase. purified VIM-2, nitrocefin hydrolysis, epi-absorbance fluorescence. inhibition, % at 5.6 µM. 0.89% of 290,000 active;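 active = inhibition above the mean of all tested compounds plus 3 SD, cutoff set per screening run, cut at about 7.5% in these data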;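 also: red hydrolysis product quenches plate fluorescence so inhibitors raise well fluorescence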
pCIP destab: compounds decreasing mouse p/CIP protein stability; Q05BA5; decrease of EGFP signal, % at 10 µM; F442A p/CIP-EGFP cells, EGFP fluorescence, 16 h; 0.01% of 290,000 active;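 active = EGFP signal decrease of at least 30% at 10 µM or well 3 SD below plate mean, unless failing retest; inactive = the rest, including hits failing retest or dose response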
IMP-1 inhibitor: blocks Pseudomonas aeruginosa IMP-1 metallo-beta-lactamase; purified IMP-1, nitrocefin hydrolysis, epi-absorbance fluorescence; 0.45% of 290,000 active; AID 1556; inhibition, % at 5.6 µM;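 active = inhibition above the mean plus 3 SD of all compounds in the same screening run, cut at about 4.5% in these data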
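assay system = purified recombinant IMP-1 metallo-beta-lactamase enzyme | schedule = 15 min preincubation plus 25 min reaction at 25 °C | signal = Epi-absorbance fluorescence, 480 nm excitation, 530 nm emission | read-out basis = percent inhibition from optical density relative to buffer-blank wells | controls = IMP-1 with DMSO as 0%, enzyme-free DMSO as 100%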
CTSL1 counter: cathepsin L1 inhibition, PFM18AAP counter-screen. AID 1906. recombinant F. hepatica cathepsin L1, Z-Leu-Arg-MCA fluorescence. 0.49% of 300,000 active. inhibition, % at 5.96 µM;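 active = inhibition above the mean of all tested compounds plus 3 SD, set per screening campaign, cut at about 17% in these data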
SUMO HTRF inh: SUMOylation inhibition. HTRF SUMOylation assay, SAE1/SAE2 + UBC9, in vitro. AID 2006. 0.36% of 290,000 active. inhibition, % at 35 µM; in the data active = inhibition above about 50%, passing the limit was not always enough
Target sequence (P63279 whole entry, looked up): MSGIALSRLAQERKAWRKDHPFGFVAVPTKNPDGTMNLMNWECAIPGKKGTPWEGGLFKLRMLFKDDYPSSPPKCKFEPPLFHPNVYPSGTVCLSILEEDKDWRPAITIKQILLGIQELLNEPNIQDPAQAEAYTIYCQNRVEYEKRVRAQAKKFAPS
T cell HTS: modulates CD8 T cell binding to vesicles | 0.068% of 330,000 active | 2C CD8+ T cell-vesicle binding, flow cytometry; active compounds read low | response (vesicle binding), % at 7 µM | AID 2052;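 active = response, share of CD8 T cells binding vesicles, and their 90th percentile fluorescence all below set limits, cut at about 80% in these data, passing the limit was not always enough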;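 also: values below 100% mean blocked vesicle binding to the CD8+ T cells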
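Benchmarks: naked versus QL9-loaded vesicles / Assay system: purified 2C TCR transgenic mouse naive CD8+ T cells / Technique: high-throughput flow cytometry with anti-B7-1 and anti-CD8 staining / Timing: Cell–vesicle co-incubation 1.5 h at 37 °C, staining 20 min on ice / Read-out: percent CD8+ FL2 mean versus row control / Probe or stimulus: QL9-loaded Drosophila micro-vesicles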
A number is an active result; – = inactive; · = no result given. Most compounds without a hit are left out; they make up all but 1.9% or so of the library.

SMILES	VIM-2 inhibitor	pCIP destab	IMP-1 inhibitor	CTSL1 counter	SUMO HTRF inh	T cell HTS
O=C(COc1ccc2c3c(c(=O)oc2c1)CCC3)N1CCN(c2ccc(F)cc2)CC1	9.1	–	–	–	–	–
CC(OC(=O)c1ccccc1)C(=O)NCc1ccco1 (stereo not given)	·	·	·	·	·	–
O=C(COC(=O)c1cc(NS(=O)(=O)c2cccs2)ccc1O)Nc1cc(Cl)ccc1Cl	–	–	–	–	69	–
COc1ccc(NC(=O)COc2ccc(C(=O)NC3CCCc4ccccc43)cc2OC)cc1 (stereo not given)	–	–	–	–	–	–
O=C(O)C1CCN(C(=O)CSc2nc3ccccc3c(=O)n2-c2ccc(Cl)cc2)CC1	–	–	–	–	–	–
O=C(NCCCn1ccnc1)c1cc2c(ccc3ccccc32)o1	–	–	–	–	–	–
CCN1CCN(c2ccc(NC(=O)CCc3c(C)nc4c(-c5ccccc5)c(C)nn4c3C)cc2)CC1	–	–	4.9	–	–	–
CCCCCC(=O)Nc1nc(C)c(-c2csc(Nc3cc(Cl)ccc3C)n2)s1	–	–	12	–	–	–
CC1CCN(C(=O)c2ncn(C)c2C(=O)N2CCC(C)CC2)CC1	·	·	·	·	·	–
COc1ccc(C(=O)Nn2c(CC(C)C)nc3cc(Cl)ccc3c2=O)c(OC)c1	–	–	–	–	–	–
O=c1c(=Nc2ccccc2O)c(=O)c2ccccc12	–	–	–	33	–	–
COC(=O)c1[nH]c2cc(OC)ccc2c1NC(=O)CCN1CCN(c2ccccc2)CC1	–	–	–	–	–	–
O=C1C=C(NCCN2CCOCC2)C(=O)c2cnccc21	–	–	–	100	84	–
O=C(CN1C(=O)/C(=C/c2ccccc2F)SC1=S)NC1C=CS(=O)(=O)C1 (stereo not given)	–	–	7.0	–	–	–
Cc1ccc([C@H]2C(C(=O)O)=CC[C@@H](c3ccc(Cl)c(Cl)c3)N2S(=O)(=O)c2ccc(C)cc2)cc1	·	·	·	·	·	–
O=C(O)c1ccc(COc2ccc3c4c(c(=O)oc3c2)CCC4)o1	8.5	–	–	–	–	–
Cc1ccc(OCCCC(=O)N(C)CC(=O)Nc2ccccc2Cl)cc1	·	·	·	–	·	–
CC(C)c1ccc(N(C(=O)c2ccc3c(c2)OCO3)C2C=CS(=O)(=O)C2)cc1 (stereo not given)	–	–	–	–	–	–
CCC(C)C(NC(=O)OC(C)(C)C)C(=O)NCc1ccco1 (stereo not given)	–	–	–	20.0	–	–
S=c1nc(C2CCCCC2)[nH]c2ccccc12	–	–	–	–	–	–
O=C(Nc1cccc2nsnc12)c1ccc(-c2ccc(Br)cc2)o1	–	–	–	–	73.0	–
COc1ccc(N2COC3c4cccc5cccc(c45)C32)cc1 (stereo not given)	–	–	4.7	–	–	–
CCc1ccc2nc(NC(=O)Cn3cnc4ccccc4c3=O)sc2c1	–	–	–	–	50.3	–
CC(=O)OCc1c(C(F)(F)F)nn(C)c1Oc1ccccc1	–	–	–	–	–	–
COc1cc(C)c(NC(=O)c2cccc(S(=O)(=O)N3CCCC3)c2)cc1OC	·	·	·	·	·	–
SMILES	VIM-2 inhibitor	pCIP destab	IMP-1 inhibitor	CTSL1 counter	SUMO HTRF inh	T cell HTS
Cc1ccnc(N2C(=O)c3cccc4c([N+](=O)[O-])ccc(c34)C2=O)c1	–	–	–	–	–	–
Cc1nn(C)c(Oc2ccccc2)c1CCNC(=O)CCl	–	–	–	27.5	–	–
COc1ccc(C(CNC(=O)CCNC(=O)c2ccc(Br)cc2)N2CCOCC2)cc1 (stereo not given)	·	·	·	–	·	–
O=Nc1c(O)c2ccccc2c2ccccc12	·	·	·	–	·	–
C#CCOCCOCCOCCNc1nc(N2CCN(C(=O)C([C@@H](C)CC)n3cc(C(N)COC(=O)C(F)(F)F)nn3)CC2)nc(N2CCN(C(=O)[C@H](CCC(=O)O)n3cc(C(N)CC(C)C)nn3)CC2)n1 (stereo not given in full)	·	·	·	–	·	–
Cc1noc2ncnc(Oc3ccc(Cl)cc3Cl)c12	–	–	–	–	–	–
CC(Oc1ccc2c3c(c(=O)oc2c1)CCCC3)C(=O)NCC(O)c1ccccc1 (stereo not given)	–	–	–	–	–	–
COc1cccc(/C=C2\SC(=O)N(CCC(=O)NNC(=O)c3ccccc3Cl)C2=O)c1	–	–	–	–	–	10
O=C(Nc1cccc(Br)c1)c1ccc2c(c1)SC1=NS(=O)(=O)CCN12	·	·	·	·	·	–
Cc1cc(C(=O)N/N=C/c2ccc(-c3ccc(C)c(Cl)c3)o2)n[nH]1	–	–	–	–	57.7	–
COc1ccc(S(=O)(=O)N/N=C\c2ccc([N+](=O)[O-])o2)c(OC)c1	–	–	–	–	–	–
